Test results as given in ChEMBL document CHEMBL1127507, “Search for the pharmacophore of bispyridinium-type allosteric modulators of muscarinic receptors” (J Med Chem, 1994).
“And” between values parts separate entries of the source, which are not always exact repeats. Equal values may be shown once.

Experiments:
[1] = target: T1, Muscarinic acetylcholine receptor M2 (Sus scrofa) (UniProt P06199); test: Hill coefficient, slope factors of reduction in dissociation rate of [3H]NMS from M2 receptor of pig heart
T1 sequence (whole entry): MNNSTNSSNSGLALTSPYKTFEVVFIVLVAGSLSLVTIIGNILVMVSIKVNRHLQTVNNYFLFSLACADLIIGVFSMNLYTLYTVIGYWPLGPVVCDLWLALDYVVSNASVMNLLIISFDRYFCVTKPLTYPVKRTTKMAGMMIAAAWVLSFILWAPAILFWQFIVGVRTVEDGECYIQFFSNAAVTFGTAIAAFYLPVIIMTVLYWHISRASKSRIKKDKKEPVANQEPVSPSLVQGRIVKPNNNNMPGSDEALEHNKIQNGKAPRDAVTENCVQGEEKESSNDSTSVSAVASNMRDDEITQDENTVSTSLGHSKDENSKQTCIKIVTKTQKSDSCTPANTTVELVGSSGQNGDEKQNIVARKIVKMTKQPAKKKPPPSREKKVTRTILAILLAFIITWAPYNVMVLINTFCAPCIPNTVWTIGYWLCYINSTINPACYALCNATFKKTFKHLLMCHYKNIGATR
How it was run: (§1)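 Porcine ventricular membranes (sucrose homogenate, 80000g pellet in 50 mM Tris-HCl pH 7.4) preincubated 30 min with 0.2 nM [3H]NMS in 3 mM MgHPO4/50 mM Tris-HCl, pH 7.3, 37 °C; dissociation started with 1 μM atropine plus compound. Residual binding at 4 min (two-point) gave k-1; sigmoid fit yielded EC50 and slope; filtration, scintillation; n=3-5.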

[2] = target: T2, Muscarinic acetylcholine receptor M2 (Sus scrofa, UniProt P06199); test: Reduction of dissociation rate of [3H]N-methylscopolamine ([3H]NMS) from muscarinic acetylcholine receptor M2 of pig heart; how it was run: as §1
T2 sequence (P06199 whole entry): T1 sequence (whole entry)

[3] = Partition coefficient (logP); assay type: physicochemical; settings: octanol/water
How it was run: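 Compound at 5×10^-5 M in octanol-saturated Na2HPO4 buffer pH 7.4, absorbance at 290 nm; 0.7 mL shaken 2 h with equal volume buffer-saturated octanol, centrifuged, aqueous absorbance remeasured; partition coefficient and log P from absorbance difference.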

SMILES | nH [1] | EC50 [2] [µM] | logP [3]
O/N=C/c1cc[n+](CCC[n+]2ccc(/C=N/OCc3c(Cl)cccc3Cl)cc2)cc1 | 1.3 | 11 | 1.7
CO/N=C/c1cc[n+](CCC[n+]2ccc(/C=N/OC)cc2)cc1 | – | > 1000 | –
C[N+](C)(C)CCC[n+]1ccc(/C=N/OCc2c(Cl)cccc2Cl)cc1 | 1.5 and 1.3 | 25 | 1.7
CCC[n+]1ccc(/C=N/OCc2c(Cl)cccc2Cl)cc1 | 1.2 | 26 | 0.6
COc1ccc(CCC[n+]2ccc(/C=N/OCc3c(Cl)cccc3Cl)cc2)cc1 | 1.5 | 6 | 0.3
Clc1cccc(Cl)c1CO/N=C/c1cc[n+](CCC[n+]2ccccc2)cc1 | 1.2 | 21 | –
O/N=C/c1cc[n+](CCC[n+]2ccc(/C=N/O)cc2)cc1 [TRIMEDOXIME] | – | > 1000 | –
CC[N+](CC)(CC)CCC[n+]1ccc(/C=N/OCc2c(Cl)cccc2Cl)cc1 | 0.9 | 23 | 1.4
Clc1cccc(Cl)c1CO/N=C/c1cc[n+](CCCc2ccccc2)cc1 | 1.2 | 9.4 | 0.5
Cc1cc[n+](CCC[n+]2ccc(/C=N/OCc3c(Cl)cccc3Cl)cc2)cc1 | 1.1 | 12 | 1.3
Clc1cccc(Cl)c1CO/N=C/c1cc[n+](CCC[n+]2ccc(/C=N/OCc3c(Cl)cccc3Cl)cc2)cc1 | 1.7 | 4.7 | 0.6
CN(C)c1cc[n+](CCC[n+]2ccc(/C=N/OCc3c(Cl)cccc3Cl)cc2)cc1 | 1.3 | 4.2 | 1.5
N#Cc1cc[n+](CCC[n+]2ccc(/C=N/OCc3c(Cl)cccc3Cl)cc2)cc1 | 1.1 | 17 | –
CO/N=C/c1cc[n+](CCC[n+]2ccc(/C=N/OCc3c(Cl)cccc3Cl)cc2)cc1 | 1.2 | 4.5 | -2
